Hit rate of the full screen: of about 2,400 compounds, about 940 (39%) were called active. A selection follows. A number with no mark means an inactive call.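 How the source made its calls: active means inhibition above the plate's mean compound inhibition plus 3 SD, computed per plate (cut at about 22% in these data); inactive means the rest.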

The test in a line: reduced calcium signal in Ga16 cells – fluorescence, CHO-Ga16 cells, counter-screen for TAAR1 agonist project (AID 651952).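 Further: 0% = EC80 ATP with DMSO and 100% = DMSO wells without ATP.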 The conditions noted are these: CHO-Ga16 ATP-induced calcium, Fluo-8 fluorescence; at 3 µM; active compounds read high. An outline of the steps: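 System: parental CHO cells stably overexpressing Gα16, lacking hTAAR1; dosing: one dose, 3 µM final; times: 17–24 h seeding, Fluo-8 75 min 37 °C, 30 min RT; measured by: Fluo-8 calcium fluorescence; evaluation: percent inhibition from peak-to-pre-ATP-basal fluorescence ratio, scaled between controls; benchmarks: high control DMSO alone, low control ATP EC80 with DMSO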
Turning to `O=C1CCCC(O)=C1C=NCCc1ccccc1`, the inhibition is 1.71%. The same measure for `O=C(Nc1ccc(F)cc1)Nc1nnc([C@H]2C[C@H](O)[C@@H](CO)O2)s1`: 2.16%. In the case of `O=C(Nc1cccc(NC(=O)c2ccc(Br)cc2)c1)c1ccccc1`, the inhibition was 2.95%. Regarding `N#Cc1ccc(OCCCN2CCC(C(O)(c3ccccc3)c3ccccc3)CC2)c(F)c1`, the inhibition is 25.9% (active).

As for `CN(C)CCCN(C(=O)c1ccc(S(=O)(=O)N2CCCc3ccccc32)cc1)c1nc2ccc(F)cc2s1`, the inhibition is 43.4% (active). The same measure for `O=C(O)C1C2C=CC(O2)C1C(=O)NCCc1cccc(Cl)c1` (stereo not drawn): 7.32%.

In the case of `Cc1cccc(NC(=O)C(C)N2C(=O)C3C4CC(C(Br)C4Br)C3C2=O)c1` (stereo not drawn), the inhibition is 43.9% (active). The same measure for `O=C1CCCN2N=C(SCC(=O)Nc3ccc(Br)cc3)SC2=N1`: 20%; for `COc1ccc(NC(=O)C(=O)NCC(c2ccco2)N2CCc3ccccc3C2)cc1` (stereo not drawn): 9.37%; for `NC(Cc1ccccc1)c1csc(Nc2cc(Oc3ccccc3)ncn2)n1` (stereo not drawn): 34.3% (active). On to `COc1ccc(CC(N)c2csc(NC(=O)Cc3ccccc3)n2)cc1` (stereo not drawn), for which the inhibition was 20.4%. Under `CCCCCC(=O)NC(=S)NNC(=O)c1ccc([N+](=O)[O-])cc1` stands 51.5% (active); under `O=C(CCCN=C1NS(=O)(=O)c2ccccc21)OCC(=O)c1ccc(F)c(F)c1`, 26.1% (active); under `CCCC1CCC(=NNC(=S)NCCc2ccccc2)CC1` (stereo not drawn), 13.2%. Turning to `O=C(N[C@H](C(=O)N1CCC[C@H]1C(=O)NCCc1ccccc1Cl)c1ccccc1)c1ccccc1`, the inhibition was 12.2%. Under `COc1ccc(C(=O)NC(=S)NNC(=O)CCc2ccccc2)cc1` stands 58.5% (active); under `COC(=O)c1[nH]c2cccc(C)c2c1NC(=O)CN1CCCc2ccccc21`, 22.5% (active). The same measure for `O=C(Nc1ccc(Cl)cc1)N1CCc2[nH]c3ccccc3c2C1`: 14.7%. As to `Cc1ccc(Sc2cc(N3CCOCC3)nc(-c3ccccc3)n2)cc1`, the inhibition is -8.38%. With `O=C(NNC(=S)NC(=O)c1cn(-c2ccccc2)nc1-c1ccccc1)c1ccncc1`, the inhibition is 57.6% (active). The same measure for `CCCSc1nc2c(c(=O)n(C)c(=O)n2C)n1Cc1ccc(C)cc1`: 20.4%; for `CN(C)CCCN(C(=O)c1ccc(S(=O)(=O)N2CCCCCC2)cc1)c1nc2ccc(Br)cc2s1`: 43% (active); for `Cc1ccc(Cl)cc1N1CCN(C(=O)c2cccc3c(=O)c(C)c(-c4ccccc4)oc23)CC1`: 69.8% (active).

Take `O=[N+]([O-])c1cc(S(=O)(=O)NCCc2ccccn2)ccc1Cl`: the inhibition is 0.96%. Under `Cc1cc(=O)oc2c(C)c(OCC(=O)NCCN3CCOCC3)ccc12` stands 7.14%; under `CCCCCc1c(-c2cccc(Br)c2)ncn1CCc1ccccc1OC`, 25.3% (active); under `O=Cc1c(NCCc2cccc(F)c2)c2ccccc2[nH]c1=O`, 5.51%. The same measure for `COc1cc(OC)c(-n2cc(-c3ccc(Cl)cc3)[nH]c2=O)cc1Cl`: 47.5% (active); for `c1ccc(CCN2CN=C(Nc3nc4ccccc4o3)NC2)cc1`: -0.52%; for `OC(CNCCc1ccc(Cl)cc1Cl)COc1ccccc1` (stereo not drawn): 16.3%. The same measure for `CCN(CC)c1ccc2oc(=O)c(C)nc2c1`: 37.7% (active). As for `O=C(NCCc1ccccc1)Oc1ccc(Cl)cc1`, the inhibition is 11%.

Turning to `Cc1c(CNCCc2ccccc2)c(C(=O)O)c(C)n1-c1ccccc1`, the inhibition is 6.15%.

With `Cc1cc(C)c2cc(C#N)c(N3CCNCC3)nc2c1`, the inhibition was 3.67%. Turning to `CCc1ccc(-c2nn(-c3ccccc3)cc2CSC(=N)N)cc1`, the inhibition was 21.2%. Under `O=C1C=C(c2ccc(Cl)cc2)C(=O)N1Nc1ccccc1` stands 79.5% (active). The same measure for `COc1ccc(C(=O)NNC(=S)NC(=O)c2ccccc2)cc1`: 44.3% (active).

In the case of `O=C(COC(=O)Cc1ccccc1F)NCCc1ccccc1`, the inhibition is 5.44%.

Regarding `COc1ccc(C(N)c2csc(NC(=O)Nc3cccc(C(F)(F)F)c3)n2)cc1` (stereo not drawn), the inhibition was 41.8% (active). The same measure for `CCCn1c(O)c(CN2CCCC(C)C2)c(C)c(C#N)c1=O` (stereo not drawn): 11.4%; for `Cc1ccc(NC(=O)CCN2CCc3ccccc3C2)cc1`: 10.1%; for `COc1ccc(OC)c(NC(=S)N2CCc3ccccc3C2)c1`: 5.63%. The same measure for `Nc1cccc2c1C(=O)N(Cc1nnc(-c3ccccc3Br)o1)C2=O`: 7.55%; for `O=C(CNC(=O)c1ccccc1F)OCC(=O)c1c[nH]c2ccccc12`: -2.93%. Under `c1ccc2c(c1)C(=NC1CCCCC1)NC2=NC1CCCCC1` stands 26.3% (active). Take `CCOC(=O)Cc1csc(NC(=O)Nc2ccccc2)n1`: the inhibition was 26.6% (active). Under `CCC(c1nnnn1Cc1ccco1)N(CCc1ccccc1)Cc1cc2ccc(OC)cc2[nH]c1=O` (stereo not drawn) stands 15.3%; under `S=C(NCCCc1cnc[nH]1)NCCCN(Cc1ccc(Cl)c(Cl)c1)c1ccc(Br)cn1`, 48.6% (active); under `CCCOc1ccc(-c2c(C(=O)N/N=C/c3ccco3)nnn2-c2nonc2N)cc1`, 8.77%. Regarding `NC[C@H](Cc1ccccc1)NCCc1cc(C(F)(F)F)cc(C(F)(F)F)c1`, the inhibition is 9.31%. The same measure for `COc1ccc(OC)c(C(c2nnnn2C(C)(C)C)N2CCc3ccccc3C2)c1` (stereo not drawn): 2.14%. The same measure for `CC(=O)Nc1ccccc1Sc1ccc2c3c(cccc13)C(=O)N(c1ccc(C)cc1)C2=O`: 2.83%. Under `COc1cc(OC)cc(C(=O)N[C@H](C(=O)OCC(=O)NC(C)c2ccccc2)C(C)C)c1` (stereo partly drawn) stands 6.73%. Take `O=C(O)C1CC=CCC1C(=O)NCCc1ccccc1` (stereo not drawn): the inhibition is 3.62%. The same measure for `CCCc1cc(C(=O)Nc2ccc(C(=O)OC)cc2)cs1`: 11.2%; for `COc1ccc(Cl)cc1C(=O)NNC(=S)NC(=O)/C=C/c1ccco1`: 55.5% (active); for `Nc1nnn(CC(=O)N/N=C/c2ccccc2)n1`: 0.58%.

With `CCC(c1nnnn1Cc1ccco1)N(CCc1ccccc1)Cc1cc2cccc(C)c2[nH]c1=O` (stereo not drawn), the inhibition was 13.9%. The same measure for `CCc1ccccc1S(=O)(=O)Cc1ccc(C(=O)NCCc2ccccc2)o1`: 8.92%. The same measure for `c1ccc(Nc2nc(N3CCOCC3)c3ccccc3n2)cc1`: 28.7% (active); for `Cc1ccc(S(=O)(=O)N(CC(=O)N2CCc3ccccc3C2)c2cccc(Cl)c2)cc1`: 18.1%; for `CCCCC(=O)NNC(=S)NC(=O)C(c1ccccc1)c1ccccc1`: 91% (active). Under `COc1cccc(-c2cnc(OC(C)(C)C)nc2OC(C)(C)C)c1` stands 4.69%; under `CSc1nc(N)c(C#N)c(-c2ccccc2Cl)c1C#N`, 23.4% (active); under `O=C(Cc1ccc(Cl)cc1)NC(=S)Nc1ccccc1O`, 92.6% (active). For the molecule `Cc1ccc(O)c(NC(=S)NC(=O)COc2ccc(Br)cc2)c1`, the inhibition is 92% (active). Regarding `CCOc1ccc(Br)cc1CSC(=N)N`, the inhibition is 27.7% (active). Under `NC(=O)C1=C[C@H](c2csc3ccccc23)C[C@H](OCc2ccc(CO)cc2)O1` stands 36.5% (active).

As to `CN(C(=O)CN(CCO)CC(=O)N(C)C(C)(C)Cc1ccccc1)C(C)(C)Cc1ccccc1`, the inhibition is 74.1% (active). `Oc1ccc2ccc3cccc[n+]3c2c1`: the inhibition was 33.9% (active). The same measure for `Nc1nonc1-n1nnc(C(=O)N/N=C/c2ccc(Cl)cc2)c1-c1ccc2c(c1)OCO2`: -0.91%; for `O=C(NCCc1ccccc1)/C(=C\c1ccc([N+](=O)[O-])cc1)NC(=O)c1ccccc1`: 9.72%. The same measure for `c1ccc(C2CNCc3c2ccc2ccccc32)cc1` (stereo not drawn): 33.8% (active). The same measure for `CC(Oc1ccc2ccccc2c1)C(=O)NNC(=S)NC(=O)c1ccco1` (stereo not drawn): 52.4% (active); for `Nc1cc(OC(=O)c2ccccc2Br)nn1S(=O)(=O)c1ccccc1`: 2.75%; for `Nc1c(C(=O)c2cccs2)sc2nsc(SCCN3CCCCC3)c12`: 63% (active). For the molecule `CC(NC(=O)c1cc(-c2ccccc2)on1)c1ccccc1` (stereo not drawn), the inhibition is 17.1%. Under `O=C(Nc1ccncc1)Nc1ccc(F)cc1` stands 12.7%. Under `COCCCn1c(Cc2csc(Nc3cccc(Cl)c3)n2)nnc1SCC(=O)OC1CCCCC1` stands 6.89%. Regarding `COc1ccc(C(=O)CN2C(=O)NC(C)(c3ccc(C)cc3)C2=O)cc1OC` (stereo not drawn), the inhibition was 12.3%. The same measure for `CCCCc1c(-c2ccc(Cl)cc2)ncn1CCc1ccccc1OC`: 28% (active); for `COc1ccc(C(=O)NC(=S)NNC(=O)c2c(-c3ccccc3)noc2C)cc1`: 14.4%; for `Cc1cc2nc3c(=O)[nH]c(=O)nc-3n(C[C@H](O)[C@H](O)[C@H](O)CO)c2cc1C`: 60.5% (active).

In the case of `CCCCc1c(-c2ccc(Br)cc2)ncn1CCc1ccccc1OC`, the inhibition was 23.5% (active). Under `Cn1c(=O)c(=O)n(C)c2cc(S(=O)(=O)NCCc3ccccc3)ccc21` stands -3.68%. The same measure for `O=C(CSc1nc(-c2ccco2)cc(C(F)(F)F)n1)NCc1cccs1`: 3.17%; for `C[C@H](NC(=O)c1ccccc1)C(=O)OCC(=O)c1c[nH]c2ccccc12`: -1.32%; for `Cc1ccccc1-c1nc(CS(=O)(=O)CC(=O)N2CCc3ccccc3C2)c(C)o1`: 18.3%. Under `CN(C)c1ccc(/C=C2\NC(=S)N(Cc3ccccc3)C2=O)cc1` stands 71.1% (active).

With `O=C(/C=C/[C@H]1O[C@@H](n2cnc3c(NC(=O)c4ccccc4)ncnc32)[C@H](O)[C@@H]1O)NCc1ccccc1`, the inhibition is 7.32%. Under `NC(c1ccccc1)c1csc(NC(=O)Nc2cccc(C(F)(F)F)c2)n1` (stereo not drawn) stands 48% (active). Under `COc1ccc2c(c1)OC(O)(C(F)(F)C(F)F)CC2=O` (stereo not drawn) stands 17.6%; under `CCCCCCCCCCOC(=O)Cn1c(COc2ccc(C)cc2)[n+](C)c2ccccc21`, 75.9% (active).

Source of the values: PubChem BioAssay AID651952 (The Scripps Research Institute Molecular Screening Center, 2012).
